The subject of the data set is MS2 coat protein. Put plainly: apparent Kd, MS2 coat protein; higher = weaker binding; RNA-MaP array; theophylline 2 mM where present. In outline: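 On Illumina sequencing-chip clusters, designs were transcribed by stalled E. coli RNA polymerase and titrated with SNAP-549-labelled MS2 coat protein (0.7 or 1.5 nM, doubling to 3 µM), without and then with constant ligand, in 100 mM Tris-HCl pH 7.5, 80 mM KCl, 4 mM MgCl2, BSA, DTT, yeast tRNA and Tween-20. Apparent Kd is the median of filtered per-cluster curve fits to green signal normalised to red-channel RNA signal and control-cluster median Fmax.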

Setting [1] is: designed as: OFF switch for theophylline, no ligand.
Where [2] appears, read: ligand present: theophylline, designed as: OFF switch for theophylline.
[3] abbreviates: designed as: ON switch for theophylline, no ligand.
Where [4] appears, read: ligand present: theophylline, designed as: ON switch for theophylline.

For orientation: apparent Kd means the concentration giving half-maximal binding under the conditions of the assay. Consider “UCGCACAUGAGGAUCACCCAUGUACUAGAUACCAGUGACGCGGUGCACCCUUGGCAGCUGGUGCUGAGUGAUGGUUCCCUCGGCA”, for which the “apparent Kd” value reads like this: under setting [1], 119 nM; under setting [2], 143 nM.
Take “AUGUCGUUGAAUAUAGCGGCUUGGAGUGAUACCAGCAUGAUCCAAUGCCCUUGGCAGCAUAACAUGAGGAUCACCCAUGUUCCAG”: the “apparent Kd” value reads like this: under setting [3], 57.6 nM; under setting [4], 74.6 nM.
With “CAGCCUGAUUGGUAAAUCCCUCAUCGUGAUACCAGUCGAGUGAUCGACCCUUGGCAGCACAUGAGGAUCACCCAUGUGCGCGUAA”, the “apparent Kd” value is, setting by setting: under setting [1], 26.7 nM; under setting [2], 29.8 nM.
Take “ACACCGAAAGGUGCAUUUACCUUAUCAGAUACCAGACUUUACGUUGUCCCUUGGCAGCUGUAUCACAUGAGGAUCACCCAUGUUG”: the “apparent Kd” value was 15.5 nM under setting [3] and 16.5 nM under setting [4].
With “UAAAUAUUACUGGGUAAGGUAUAAAUAGAUACCAGCCAGAUAACUGGCCCUUGGCAGCUAAACAUGAGGAUCACCCAUGUAUAAU”, the “apparent Kd” value runs as follows: under setting [3], 37 nM; under setting [4], 116 nM.
Take “ACAUGAGGAUCACCCAUGUUCCUCAUUGAUACCAGUGAAUUUAGACGCCCUUGGCAGCGAGUUUUUUUAUAAGAUGUUUUUUUUU”: the “apparent Kd” value by setting is: under setting [1], 545 nM; under setting [2], 1110 nM.
Take “UAUUUGGUGCGCGAGUGUUGGAUAAUUGAUACCAGUGAAGAAGAGCGCCCUUGGCAGCGAAUCCUAACAUGAGGAUCACCCAUGU”: the “apparent Kd” value runs as follows: under setting [3], 39.2 nM; under setting [4], 48.7 nM.
In the case of “AUAACAUGAGGAUCACCCAUGUAAGCAGAUACCAGCUAGGAAACUAGCCCUUGGCAGCUGCAAUCCUCAUGUAUUGCAGCUGCAA”, the “apparent Kd” value under setting [1] came out at 15.7 nM and the “apparent Kd” value under setting [2] worked out at 36.2 nM.
Consider “UGUUUGGUGCGCGAGUGUUGGAUAAUUGAUACCAGUGUAGAUGUACGCCCUUGGCAGCGAAUCCGAACAUGAGGAUCACCCAUGU”, for which the “apparent Kd” value came to 32.5 nM under setting [3] and 87.2 nM under setting [4].
For “UGUUUGGUGCGCGAGUGUUGGAUAAAUGAUACCAGUGUAGAUGUACGCCCUUGGCAGCGUAUCCGAACAUGAGGAUCACCCAUGU”, in that order: 37.7 nM and 67.2 nM.
As to “GAUGAUAUUGCAGAUACCAGACACAUGAGGAUCACCCAUGUCGCUGAGAUGCUGGAUCGUGUCCCUUGGCAGCUGCGAUAUCAUC”, the “apparent Kd” value reads like this: under setting [1], 55.1 nM; under setting [2], 402 nM.
For “AUACCUAUUGAGUCGUGUUUCUAUUCAGAUACCAGACUUUUCGUUGUCCCUUGGCAGCUGUUUUACAUGAGGAUCACCCAUGUUG”, in that order: 15 nM and 17.5 nM.
As for “ACAAGUCCUCAUGAUACCAGCGAUGAGACAAAGUCUCAACAUGAGGAUCACCCAUGUACUCGCCCUUGGCAGCAUACGGUUUUUG”, the “apparent Kd” value was 415 nM under setting [3] and 43.6 nM under setting [4].
On to “ACAUGAGGAUCACCCAUGUUCCUCGCCGAUACCAGUGAAGAAUUACGCCCUUGGCAGCGGAAAGAGUAUUUUGGAGAUGAGGUAC”, for which the “apparent Kd” value is, setting by setting: under setting [1], 69.8 nM; under setting [2], 83.5 nM.
Take “ACGACGCAUAGUGAUACCAGUAGAACAUGAGGAUCACCCAUGUCUGUGACGCACAAACUCUGCCCUUGGCAGCACUAUGCGUCAG”: the “apparent Kd” value amounted to 10.8 nM under setting [3] and 17.4 nM under setting [4].
Taken in the same sequence, the figures for “ACUUGGUGGUGAUCCCUGCCAAGAGGUGAUACCAGCAUCGAAAGAUGCCCUUGGCAGCACCAACAUGAGGAUCACCCAUGUAAUA” were 156 nM and 157 nM.
Regarding “GGUGAUCCGUAUCACCGGAUCAUCGGUGAUACCAGCAUCGAAAGAUGCCCUUGGCAGCACCAACAUGAGGAUCACCCAUGUAAUA”, the “apparent Kd” value reads like this: under setting [3], 120 nM; under setting [4], 25.9 nM.
For “AAUAACAUGAGGAUCACCCAUGUAAAAGAUACCAGAGUGAUGAUCCUCCCUUGGCAGCUUAAAACGCUAUUGGAAACAAUAGCGA”, in that order: 80.5 nM and 168 nM.
As for “AAUAAGCAGCUGCCUUCCUCAUGAGCAGAUACCAGCUAGGAAACUAGCCCUUGGCAGCUGCAACAUGAGGAUCACCCAUGUAAUA”, the “apparent Kd” value came out at 65.8 nM under setting [1] and 73 nM under setting [2].
As to “AGCAUACAUUCUGAUACCAGAGACAUGAGGAUCACCCAUGUCCGAUCGUCCUGCCUCAGACUCCCUUGGCAGCAGGAUGUGUGCU”, the “apparent Kd” value reads like this: under setting [1], 13.9 nM; under setting [2], 33.4 nM.
Consider “GAGCUGAUGUAGAGCUAAUAUAAGAGAGAUACCAGUACAGAAAUGUACCCUUGGCAGCUCAACUUUACAUGAGGAUCACCCAUGU”, for which the “apparent Kd” value is, setting by setting: under setting [1], 13.9 nM; under setting [2], 16.9 nM.
Taken in the same sequence, the figures for “UCUGGGUGCGCAAGGACCUGGAGUUGCGAUACCAGCACGGUAACGUGCCCUUGGCAGCGCACAUGAGGAUCACCCAUGUGGUGUU” were 310 nM and 388 nM.
As to “UCUUUCUUUGUAGAUACCAGCGUGUUAUCUUUCUUUUGACAUGAGGAUCACCCAUGUAUAUGCCCUUGGCAGCUACAUAUUCUUU”, the “apparent Kd” value came out at 18.5 nM under setting [3] and 14.2 nM under setting [4].

Values taken from the EternaBench riboswitch data.
